XiGFP reactiv = reactivates the inactive X chromosome in mouse fibroblasts | XiGFP mouse fibroblasts, % GFP-positive cells imaging, 3 d; cells co-treated with 5-aza-dC sensitizer; scaled so ellipticine positive control = 100% | activation, % at 7.58 µM | 360,000 tested, 0.055% active | AID 743238;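 active = mean normalized replicate activation at least 10% and every replicate at or above 10%; inconclusive = only one of the two criteria met; inactive = mean below 10% and not all replicates reach 10%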;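 also: 0% = median of on-plate neutral control wells and 100% = ellipticine 6 µM median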
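Assay system – SV40-immortalized XiGFP fibroblast cells, line 68-5-11 · Buffer or medium – DMEM supplemented with 5-aza-dC as sensitizing agent · Dosing – one concentration, pinned · Benchmarks – positive control ellipticine, 6 µM final · Times – 3 days compound exposure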
EWS-Fli block = blocks EWS/Fli oncoprotein-driven transcription | A673 NR0B1-luciferase reporter, viability-normalised | 350,000 tested, 0.67% active | inhibition, % at 12.6 µM;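 active = mean inhibition of at least 50% after viability correction, with every replicate also passing that limit; inconclusive = mean reaches 50% but only one of two replicates passes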;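 also: firefly luciferase signal divided by Alamar Blue viability fluorescence both relative to DMSO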
AF4-AF9 inh = MLL-AF4/AF9 protein interaction inhibition; P42568; AlphaScreen, biotin-AF4 peptide binding to FLAG-AF9; inhibition, % at 10 µM; 350,000 tested, 0.47% active; AID 651704;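 active = every replicate reaching a set inhibition limit, whatever the replicate mean, cut at about 25% in these data; inconclusive = mean inhibition reaches that limit but some replicates miss it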;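 also: 0% = plate neutral control median and 100% = total signal loss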
Target sequence (P42568 whole entry, looked up): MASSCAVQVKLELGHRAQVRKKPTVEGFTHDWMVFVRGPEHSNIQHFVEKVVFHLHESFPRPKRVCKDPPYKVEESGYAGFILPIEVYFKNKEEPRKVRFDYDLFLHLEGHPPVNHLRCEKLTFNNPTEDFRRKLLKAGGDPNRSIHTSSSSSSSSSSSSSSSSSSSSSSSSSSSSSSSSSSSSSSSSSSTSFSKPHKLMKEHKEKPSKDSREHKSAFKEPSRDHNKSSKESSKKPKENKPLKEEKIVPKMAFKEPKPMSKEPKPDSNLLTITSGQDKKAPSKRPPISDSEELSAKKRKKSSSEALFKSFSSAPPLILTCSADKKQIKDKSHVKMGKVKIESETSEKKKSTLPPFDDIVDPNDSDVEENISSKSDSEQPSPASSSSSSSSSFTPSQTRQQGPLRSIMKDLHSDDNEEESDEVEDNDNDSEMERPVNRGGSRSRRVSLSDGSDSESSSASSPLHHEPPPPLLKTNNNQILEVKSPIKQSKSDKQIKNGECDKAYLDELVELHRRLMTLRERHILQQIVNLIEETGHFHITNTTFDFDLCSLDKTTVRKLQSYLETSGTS
PGC1a acetyl inh = modulators of PGC1a acetylation. U2OS PGC1a acetylation, AlphaScreen anti-acetyl-lysine; with virally co-expressed GCN5 acetyltransferase. inhibition, % at 15.6 µM. 350,000 tested, 0.17% active. AID 651687;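 active = every replicate shows inhibition of at least 40%; inconclusive = mean inhibition at least 40% but some replicate below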;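 also: 0% = neutral control wells and 100% = positive control wells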
INS-1E GSIS act = primary screen for activators of insulin secretion dependent on glucose, INS-1E cells, GLuc reporter luminescence. activation, % at 16.6 µM. 370,000 tested, 0.61% active. AID 743287. INS-1E GLuc reporter insulin secretion, 2-3 h;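 active = lowest replicate activation of at least 40%, so every replicate reaches that level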;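 also: 0% = median of neutral control wells and 100% = median of IBMX positive control wells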
PAX8 inh HTS = lowers PAX8-driven luciferase in RMG-I cells; AID 652154; RMG-I TPO-luciferase reporter, SteadyGlo, 24 h; inhibition, % at 12.6 µM; 360,000 tested, 1.2% active;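 active = mean replicate inhibition at least 60% with every replicate also reaching 60%; inconclusive = only one of the two criteria is met; inactive = mean below 60% and not all replicates reaching 60%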;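 also: luciferase light reporting Pax8 driven TPO promoter activity; plate controls were median of neutral control wells for no effect and mitoxantrone controls for full effect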
The depositor's hits bear a star; ? = inconclusive; · = no result given. Sampled rows, rich in hits. Any-hit rate of the full collection: about 2.1%.

SMILES	XiGFP reactiv	EWS-Fli block	AF4-AF9 inh	PGC1a acetyl inh	INS-1E GSIS act	PAX8 inh HTS
C[C@H](CO)N1C[C@H](C)[C@@H](CN(C)C(=O)Nc2cccc3ccccc23)Oc2ccc(NC(=O)CCN3CCOCC3)cc2CC1=O	-1	·	1	3	0	2
COc1ccc(OC)c(Nc2cc3ccccc3c(=O)[nH]2)c1	0	62*	10	17	-16	9
CN1c2ccc(C3=CCCCC3)cc2[C@H]2[C@H](CCN2C(=O)C2CCCCC2)[C@H]1CO	0	-1	26*	15	15	-8
O=C(Nc1ncn[nH]1)c1ccc(Cl)c(Cl)c1	0	-4	-1	·	44*	13
CNC(=O)C1=C[C@H](c2ccc(C(=O)OC)cc2)C[C@H](OCc2ccc(CO)cc2)O1	·	3	-3	·	·	10
CC(C)NC(=O)Nc1ccc2c(c1)C(=O)N([C@H](C)CO)C[C@@H](C)[C@@H](CN(C)C)O2	0	·	-1	2	15	-3
O=C1CN(C(=O)Cn2ncc(Cl)c(Cl)c2=O)c2ccccc2N1	0	21	-5	-74	-8	95*
Cc1ccc(-c2ccc3c(c2)O[C@@H](CN(C)Cc2ccccn2)[C@H](C)CN([C@H](C)CO)S3(=O)=O)cc1	0	65*	7	11	-30	·
C[C@H](C(=O)N(C)C[C@@H]1OCc2ccccc2-c2c(n(C)c3ccccc23)C(=O)N([C@@H](C)CO)C[C@@H]1C)c1ccccc1	0	6	3	11	-10	-6
C[C@H]1CN([C@@H](C)CO)C(=O)Cc2cc(NC(=O)CCC(F)(F)F)ccc2O[C@H]1CN(C)Cc1ccc2c(c1)OCO2	0	-10	-3	-3	8	63*
Cc1noc(C)c1S(=O)(=O)Nc1ccc2c(c1)C(=O)N([C@H](C)CO)C[C@H](C)[C@H](CN(C)S(=O)(=O)c1ccccc1)OCCCC[C@H](C)O2	0	18	3	3	-10	11
O=c1[nH]c(-c2ccccn2)nc2sc(-c3ccccc3)cc12	8	12	0	·	1	89*
COc1cc(OC)cc(C(=O)O/N=C(\N)c2ccccn2)c1	0	-75	0	10	·	-11
C[C@H](CO)N1C[C@H](C)[C@H](CN(C)C(=O)CCCN(C)C)OCCCC[C@H](C)Oc2ccc(NS(=O)(=O)c3cn(C)cn3)cc2C1=O	-1	-2	1	4	13	-5
Cc1cc(NC(=O)c2ccc([N+](=O)[O-])o2)ccc1NC(=O)c1ccco1	0	-1	0	·	-10	99*
CN(C)c1ccc(C(CNC(=O)COc2ccc(Cl)cc2)N2CCCC2)cc1 (centres undefined)	0	-5	26*	·	-1	8
CO[C@@H]1CN(C)C(=O)c2ccc(NS(=O)(=O)c3cn(C)cn3)cc2OC[C@H](C)N(CCC(F)(F)F)C[C@H]1C	1	-8	-3	8	23	·
CCOC(=O)/C=C/C(=O)Nc1cc(S(=O)(=O)Nc2ccc(OC)cc2)ccc1N1CCOCC1	0	-5	1	·	-22	98*
CC1OC(CC(=O)O)CC2=C1C(=O)c1c(O)cccc1C2=O (centres undefined)	4	32	-2	75*	72*	130*
C[C@H](CO)N1C[C@H](C)[C@H](CN(C)C(=O)NC2CCCCC2)OCCCC[C@H](C)Oc2ccc(NC(=O)Nc3ccc(C(F)(F)F)cc3)cc2C1=O	1	6	0	1	13	93*
CS(=O)(=O)N[C@H]1C[C@@H]2O[C@H](CO)CC[C@@H]2O[C@@H]1CCc1ccc(-c2ccccc2F)cc1	·	1	4	·	·	0
COc1ccc(NC(=O)Nc2ccc3c(c2)C(=O)N([C@H](C)CO)C[C@@H](C)[C@@H](CN(C)C(=O)Cc2ccccc2)OCCCC[C@H](C)O3)cc1	0	-1	3	-7	-4	99*
COc1ccc(CN(C)C[C@@H]2OCCCC[C@@H](C)Oc3ccc(NS(=O)(=O)c4cccs4)cc3C(=O)N([C@H](C)CO)C[C@H]2C)cc1	0	-3	4	-7	-15	6
Cc1ccc(/C=C2/NC(=O)N(Cc3ccc(Br)cc3)C2=O)o1	0	·	·	-42	57*	-7
O=C(N/N=C/c1c[nH]c2ccccc12)c1ccc(Br)cc1	0	-53	7	14	-23	0
SMILES	XiGFP reactiv	EWS-Fli block	AF4-AF9 inh	PGC1a acetyl inh	INS-1E GSIS act	PAX8 inh HTS
CCC(=O)N1[C@H](CN(C)C(C)=O)[C@@H](c2ccc(-c3cccc(F)c3)cc2)[C@@H]1CO	0	4	·	7	-1	-3
COc1ccc(-c2c[n+]3c(n2-c2ccccc2)SCC3)cc1	0	13	·	7	2	7
C[C@H]1CN(C)C(=O)Cc2cc(N)ccc2O[C@H]1CN(C)C(=O)OC(C)(C)C	0	·	·	·	-3	·
CC(C)c1ccc(NC(=O)[C@H](Cc2c[nH]c3ccccc23)NC(=O)[C@@H]2Cc3ccccc3CN2)cc1	·	-52	3	3	-10	·
CCc1nc2c(c(=O)[nH]1)C1(CCCC1)Cc1ccccc1-2	·	·	·	0	·	·
CCN(CC)CCNC(=O)c1cc(-c2cccnc2)nc2ccc(S(=O)(=O)N3CCC(C)CC3)cc12	0	63*	6	·	15	20
O=C(NCC[C@@H]1CC[C@@H](NS(=O)(=O)c2cccc(F)c2)[C@@H](CO)O1)C1CCC1	0	6	-3	-2	12	-6
COc1cc2ccc(C(C)=O)cc2cc1OC	0	-7	-4	5	48*	29
COc1ccc(CCN2C(=O)CSC2c2ccc(OC)c(OC)c2)cc1OC (centres undefined)	0	1	-1	·	1	12
COc1ccccc1C#Cc1ccc([C@H]2[C@@H](C#N)N(C(=O)C3CC3)[C@H]2CO)cc1	0	-26	6	-2	-4	66*
O=C(Nc1ccc(F)cc1)c1sc2cc(C(F)(F)F)cnc2c1-c1cccs1	·	·	·	114*	·	·
O=C(NCc1ccccc1)C1Cc2c(-c3cccc(F)c3)ccnc2O1 (centres undefined)	0	67*	-7	-20	-15	55
CCOC(=O)CC1=NN(c2ccccc2)C(=O)C1=c1sc(=C2SC(C)=C(C)N2CC)c(=O)n1CC	·	3	40*	11	19	8
Cc1ccc(NC(=O)Cn2ncc(Cl)c(Cl)c2=O)cc1S(=O)(=O)N1CCCCC1	0	?	-1	-90	1	90*
[N-]=[N+]=Nc1ccccc1C[C@@]1(C(=O)NCCN2CCOCC2)N=C(c2ccc(OCCCO)cc2)O[C@@H]1c1ccccc1N=[N+]=[N-]	·	7	13	-2	·	12
CN(C)C(=O)c1cccc(-c2ccc([C@@H]3[C@@H](CO)N4C(=O)CN(C(=O)C5CCCCC5)C[C@H]34)cc2)c1	0	-4	3	1	-11	11
O=C(N/N=C\c1c[nH]c2ccccc12)c1ccc(O)cc1	0	-1	-1	0	-2	7
COc1ccc(CN2CC3(CN(C(C)=O)C3)c3c([nH]c4cc(OC)ccc34)[C@@H]2CO)cc1	0	31	0	·	34	·
O=C(c1ccccc1)N(C(=O)c1ccccc1)N1CCCC1	0	-8	-2	-3	45*	23
O=C1/C(=C\c2ccc(Cl)c(Cl)c2)CN(C(=O)CCN2CCOCC2)C/C1=C/c1ccc(Cl)c(Cl)c1	2	56*	7	?	136*	89*
